Square brackets hold non-standard residues; d marks the D form. Peptide text beside a SMILES is read from it. Aib = CC(C)(N)C(=O)O
Experiments:
[1] = system: Human immunodeficiency virus 1; experiment: Antiviral activity against HIV1 assessed as inhibition of fusion of gp160 expressing human HeLa cells and CCR5-expressing Tat-long terminal repeat luciferase reporter cells; type: functional, organism-based; settings: Human immunodeficiency virus 1, HeLa
Procedure, shortened: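 Cell-cell fusion run by a collaborating lab: HeLa effector cells with inducible gp160 expression were mixed with CCR5-expressing Tat-LTR-luciferase reporter cells, and syncytium formation was scored. DMSO in cell culture was capped at 1%.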

[2] = Inhibition of HIV1 gp41 by metallopeptide-based fluorescence assay using dose response study; parameters: species or system Human immunodeficiency virus 1
Procedure, shortened: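 Competitive dose-response with 7.2 μM Fe(II) HR1 metallopeptide receptor and 1 μM C18-Aib-LY probe across varying inhibitor concentrations. Buffer was pH 7.0 Tris/acetate with 0.01% Tween 20 and 4% DMSO; read at ex 425/em 540 nm, relative to free-probe maximum. Curves were fit to equations 5 and 8 for Ki; three independent experiments, mean ± SD.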

[3] = Inhibition of HIV1 gp41 by metallopeptide-based fluorescence assay; parameters: species or system Human immunodeficiency virus 1
Procedure, shortened: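 HR1 coiled-coil metallopeptide receptor [Fe(II)(env2.0)3]2+ (7.2 μM final) was mixed with LY-labelled HR2 probe C18-Aib-LY (1 μM) and 20 μM inhibitor in 25 mM Tris, 25 mM sodium acetate pH 7.0, 0.01% Tween 20, 4% DMSO. Inhibitor displacement relieved quenching; fluorescence was read at ex 425/em 540 nm. Signal was taken as primary/control scan ratio and Ki derived from binding equations.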

[4] = system: Human immunodeficiency virus 1; experiment: Antiviral activity against HIV1 assessed as syncytium inhibition by cell-cell fusion assay; type: functional, organism-based
Procedure, shortened: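 HIV-1 fusion run as a cell-cell assay: HeLa effector cells with inducible gp160 expression were paired with CCR5-expressing reporter cells carrying Tat-responsive LTR-luciferase, with luciferase as the read-out. DMSO in culture was capped at 1%.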

[5] = system: Human immunodeficiency virus 1; experiment: Antiviral activity against HIV1 assessed as six-helix bundle formation assay; type: functional

`O=C(O)c1ccc(NC(=O)c2cccc(Cc3cccc4cccnc34)c2)c(Cc2cccc(F)c2)c1` gave an IC50 [1] of 8 µM, a Ki [2] of 1.51 µM and a Ki [3] of 1.15 µM.
In the case of `O=C(O)c1ccc(NC(=O)c2cccc(Cc3ccc(F)cc3)c2)c(Cc2cccc([N+](=O)[O-])c2)c1`, the IC50 [1] is reported as 8 µM, the Ki [2] is reported as 1.34 µM and the Ki [3] is reported as 1.2 µM.
`CC[C@H](C)[C@H](NC(=O)[C@H](CC(C)C)NC(=O)[C@H](CO)NC(=O)[C@@H](NC(=O)[C@H](Cc1ccc(O)cc1)NC(=O)[C@H](CC(N)=O)NC(=O)C(C)(C)NC(=O)[C@@H](NC(=O)[C@H](CCC(=O)O)NC(=O)[C@H](CCCNC(=N)N)NC(=O)[C@H](CC(=O)O)NC(=O)[C@H](Cc1c[nH]c2ccccc12)NC(=O)[C@H](CCC(=O)O)NC(=O)C(C)(C)NC(=O)[C@H](Cc1c[nH]c2ccccc12)NC(=O)[C@@H](NC(=O)[C@H](CCSC)NC(C)=O)[C@@H](C)O)[C@@H](C)CC)[C@@H](C)O)C(=O)N[C@@H](CS)C(N)=O` (Ac-MTW[Aib]EWDREI[Aib]NYTSLIC-NH2) showed a Ki [2] of 0.8 µM and a Ki [3] of 0.6 µM.
With `O=C(O[C@@H]1Cc2c(O)cc(O)cc2O[C@H]1c1cc(O)c(O)c(O)c1)c1cc(O)c(O)c(O)c1` (single isomer, unassigned) [GALLOCATECHIN GALLATE] the IC50 [4] was 4.32 µM.
Molecule `O=C(O[C@@H]1Cc2c(O)cc(O)cc2O[C@@H]1c1cc(O)c(O)c(O)c1)c1cc(O)c(O)c(O)c1` [EPIGALOCATECHIN GALLATE] has an IC50 [5] of 19.9 µM.

Source: ChEMBL document CHEMBL1150796, “A novel fluorescence intensity screening assay identifies new low-molecular-weight inhibitors of the gp41 coiled-coil domain of human immunodeficiency virus type 1” (Antimicrob Agents Chemother, 2007)
